Where a SMILES comes first, the peptide text is derived from it. [ ]: non-standard residue; d: D form. Abu = CC[C@H](N)C(=O)O
Molecular target: Furin (Homo sapiens, UniProt P09958)
Assay: Inhibition of recombinant soluble human furin using pyroGlu-Arg-Thr-Lys-Arg-methyl-coumaryl-7-amide as substrate measured after 1 hr
Settings: not given
Summary of the method: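 Soluble human recombinant furin was tested in a competitive kinetic assay. Ki is reported as the mean ± SD of at least two independent experiments.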

Chain of Furin (P09958 whole entry): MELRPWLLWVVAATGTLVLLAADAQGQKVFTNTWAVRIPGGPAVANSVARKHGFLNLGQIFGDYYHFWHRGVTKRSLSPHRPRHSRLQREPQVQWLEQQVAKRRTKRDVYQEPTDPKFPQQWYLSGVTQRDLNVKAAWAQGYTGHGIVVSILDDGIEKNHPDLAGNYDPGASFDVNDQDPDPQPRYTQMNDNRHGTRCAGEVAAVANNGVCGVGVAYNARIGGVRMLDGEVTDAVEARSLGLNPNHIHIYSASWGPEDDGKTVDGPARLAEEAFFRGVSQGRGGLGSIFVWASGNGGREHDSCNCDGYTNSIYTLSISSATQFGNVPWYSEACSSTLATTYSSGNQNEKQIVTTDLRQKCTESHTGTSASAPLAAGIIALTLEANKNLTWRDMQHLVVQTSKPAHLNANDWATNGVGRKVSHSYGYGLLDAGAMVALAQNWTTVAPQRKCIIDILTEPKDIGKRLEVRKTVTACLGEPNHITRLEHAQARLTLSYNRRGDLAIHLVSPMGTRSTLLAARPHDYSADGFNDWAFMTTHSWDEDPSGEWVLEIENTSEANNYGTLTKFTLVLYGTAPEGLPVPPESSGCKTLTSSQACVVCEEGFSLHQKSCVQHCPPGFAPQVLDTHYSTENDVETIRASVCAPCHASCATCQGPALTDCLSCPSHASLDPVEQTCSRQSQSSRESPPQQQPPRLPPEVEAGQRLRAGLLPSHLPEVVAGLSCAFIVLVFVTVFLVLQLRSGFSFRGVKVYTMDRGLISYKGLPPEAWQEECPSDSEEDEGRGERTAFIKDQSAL

Structure (SMILES)	Ki [µM]
CC(=O)N[C@@H](CCCNC(=N)N)C(=O)N[C@@H](C)C(=O)N[C@@H](CCCNC(=N)N)C(=O)N[C@@H](CCCNC(=N)N)C(=O)N[C@@H](CCCNC(=N)N)C(=O)N[C@@H](CCCCN)C(=O)N[C@@H](CCCCN)C(=O)NN(CCCNC(=N)N)CC(=O)N[C@@H](Cc1ccccc1)C(N)=O	2.5
CC(=O)N[C@@H](Cc1ccccc1)C(=O)N[C@@H](C)C(=O)N[C@@H](CCCNC(=N)N)C(=O)N[C@@H](CCCNC(=N)N)C(=O)N[C@@H](CCCNC(=N)N)C(=O)N[C@@H](CCCCN)C(=O)N[C@@H](CCCCN)C(=O)N[C@@H](CCCNC(=N)N)C(=O)N[C@H](C(N)=O)[C@@H](C)O	0.014
CC(=O)N[C@@H](CCCNC(=N)N)C(=O)N[C@@H](C)C(=O)N[C@@H](Cc1ccccc1)C(=O)N[C@@H](CCCNC(=N)N)C(=O)N[C@@H](CCCNC(=N)N)C(=O)N[C@@H](CCCCN)C(=O)N[C@@H](CCCCN)C(=O)N[C@@H](CCCNC(=N)N)C(=O)N[C@H](C(N)=O)[C@@H](C)O	0.029
CC(=O)N[C@@H](CC(C)C)C(=O)N[C@@H](C)C(=O)N[C@@H](CCCNC(=N)N)C(=O)N[C@@H](CCCNC(=N)N)C(=O)N[C@@H](CCCNC(=N)N)C(=O)N[C@@H](CCCCN)C(=O)N[C@@H](CCCCN)C(=O)N[C@@H](CCCNC(=N)N)C(=O)N[C@H](C(N)=O)[C@@H](C)O	0.012
CC(=O)N[C@@H](Cc1c[nH]cn1)C(=O)N[C@@H](C)C(=O)N[C@@H](CCCNC(=N)N)C(=O)N[C@@H](CCCNC(=N)N)C(=O)N[C@@H](CCCNC(=N)N)C(=O)N[C@@H](CCCCN)C(=O)N[C@@H](CCCCN)C(=O)N[C@@H](CCCNC(=N)N)C(=O)N[C@H](C(N)=O)[C@@H](C)O	0.012
CC(=O)N[C@@H](CCCNC(=N)N)C(=O)N[C@@H](CC(N)=O)C(=O)N[C@@H](CCCNC(=N)N)C(=O)N[C@@H](CCCNC(=N)N)C(=O)N[C@@H](CCCNC(=N)N)C(=O)N[C@@H](CCCCN)C(=O)N[C@@H](CCCCN)C(=O)N[C@@H](CCCNC(=N)N)C(=O)N[C@H](C(N)=O)[C@@H](C)O	0.02
CC(=O)N[C@@H](CCCNC(=N)N)C(=O)N[C@@H](C)C(=O)N[C@@H](CCCNC(=N)N)C(=O)N[C@@H](CCC(=O)O)C(=O)N[C@@H](CCCNC(=N)N)C(=O)N[C@@H](CCCCN)C(=O)N[C@@H](CCCCN)C(=O)N[C@@H](CCCNC(=N)N)C(=O)N[C@H](C(N)=O)[C@@H](C)O	0.055
CC(=O)N[C@@H](CC(=O)O)C(=O)N[C@@H](C)C(=O)N[C@@H](CCCNC(=N)N)C(=O)N[C@@H](CCCNC(=N)N)C(=O)N[C@@H](CCCNC(=N)N)C(=O)N[C@@H](CCCCN)C(=O)N[C@@H](CCCCN)C(=O)N[C@@H](CCCNC(=N)N)C(=O)N[C@H](C(N)=O)[C@@H](C)O	0.02
CC(=O)N[C@@H](CCCNC(=N)N)C(=O)N[C@@H](C)C(=O)N[C@@H](CCCNC(=N)N)C(=O)N1CCC[C@H]1C(=O)N[C@@H](CCCNC(=N)N)C(=O)N[C@@H](CCCCN)C(=O)N[C@@H](CCCCN)C(=O)N[C@@H](CCCNC(=N)N)C(=O)N[C@H](C(N)=O)[C@@H](C)O	0.008
CC(=O)N[C@@H](CCCNC(=N)N)C(=O)N[C@@H](CCC(N)=O)C(=O)N[C@@H](CCCNC(=N)N)C(=O)N[C@@H](CCCNC(=N)N)C(=O)N[C@@H](CCCNC(=N)N)C(=O)N[C@@H](CCCCN)C(=O)N[C@@H](CCCCN)C(=O)N[C@@H](CCCNC(=N)N)C(=O)N[C@H](C(N)=O)[C@@H](C)O	0.019
CC[C@H](NC(=O)[C@H](CCCNC(=N)N)NC(=O)[C@H](C)NC(=O)[C@@H]1CCCN1C(C)=O)C(=O)N[C@@H](CCCNC(=N)N)C(=O)N[C@@H](CCCCN)C(=O)N[C@@H](CCCCN)C(=O)N[C@@H](CCCNC(=N)N)C(=O)N[C@H](C(N)=O)[C@@H](C)O	0.01
CC(=O)N[C@@H](CCCNC(=N)N)C(=O)N[C@@H](C)C(=O)NCC(=O)N[C@@H](CCCNC(=N)N)C(=O)N[C@@H](CCCNC(=N)N)C(=O)N[C@@H](CCCCN)C(=O)N[C@@H](CCCCN)C(=O)N[C@@H](CCCNC(=N)N)C(=O)N[C@H](C(N)=O)[C@@H](C)O	0.035
CC(=O)N[C@@H](CCCNC(=N)N)C(=O)N[C@@H](C)C(=O)N[C@@H](CCCNC(=N)N)C(=O)N[C@@H](CO)C(=O)N[C@@H](CCCNC(=N)N)C(=O)N[C@@H](CCCCN)C(=O)N[C@@H](CCCCN)C(=O)N[C@@H](CCCNC(=N)N)C(=O)N[C@H](C(N)=O)[C@@H](C)O	0.009
CC(=O)N[C@@H](CCCNC(=N)N)C(=O)N[C@@H](C)C(=O)N[C@@H](CCC(N)=O)C(=O)N[C@@H](CCCNC(=N)N)C(=O)N[C@@H](CCCNC(=N)N)C(=O)N[C@@H](CCCCN)C(=O)N[C@@H](CCCCN)C(=O)N[C@@H](CCCNC(=N)N)C(=O)N[C@H](C(N)=O)[C@@H](C)O	0.02
CC[C@H](C)[C@H](NC(=O)[C@H](CCCNC(=N)N)NC(=O)[C@H](C)NC(=O)[C@H](CCC(N)=O)NC(C)=O)C(=O)N[C@@H](CCCNC(=N)N)C(=O)N[C@@H](CCCCN)C(=O)N[C@@H](CCCCN)C(=O)N[C@@H](CCCNC(=N)N)C(=O)N[C@H](C(N)=O)[C@@H](C)O (Ac-QARIRKKRT-NH2)	0.009
CC[C@H](C)[C@H](NC(=O)[C@H](CCCNC(=N)N)NC(=O)[C@H](C)NC(=O)[C@@H](NC(C)=O)C(C)C)C(=O)N[C@@H](CCCNC(=N)N)C(=O)N[C@@H](CCCCN)C(=O)N[C@@H](CCCCN)C(=O)N[C@@H](CCCNC(=N)N)C(=O)N[C@H](C(N)=O)[C@@H](C)O (Ac-VARIRKKRT-NH2)	0.01
CC(=O)N[C@@H](CCCNC(=N)N)C(=O)N[C@@H](Cc1ccccc1)C(=O)N[C@@H](CCCNC(=N)N)C(=O)N[C@@H](CCCNC(=N)N)C(=O)N[C@@H](CCCNC(=N)N)C(=O)N[C@@H](CCCCN)C(=O)N[C@@H](CCCCN)C(=O)N[C@@H](CCCNC(=N)N)C(=O)N[C@H](C(N)=O)[C@@H](C)O	0.023
CC(=O)N[C@@H](CCCNC(=N)N)C(=O)N[C@@H](C)C(=O)N[C@@H](CCCNC(=N)N)C(=O)N[C@H](C(=O)N[C@@H](CCCNC(=N)N)C(=O)N[C@@H](CCCCN)C(=O)N[C@@H](CCCCN)C(=O)N[C@@H](CCCNC(=N)N)C(=O)N[C@H](C(N)=O)[C@@H](C)O)[C@@H](C)O	0.008
CC(=O)N[C@@H](CCCNC(=N)N)C(=O)N[C@@H](C)C(=O)N[C@@H](CC(C)C)C(=O)N[C@@H](CCCNC(=N)N)C(=O)N[C@@H](CCCNC(=N)N)C(=O)N[C@@H](CCCCN)C(=O)N[C@@H](CCCCN)C(=O)N[C@@H](CCCNC(=N)N)C(=O)N[C@H](C(N)=O)[C@@H](C)O	0.014
CC(=O)N[C@@H](CCCNC(=N)N)C(=O)N[C@@H](C)C(=O)N[C@H](C(=O)N[C@@H](CCCNC(=N)N)C(=O)N[C@@H](CCCNC(=N)N)C(=O)N[C@@H](CCCCN)C(=O)N[C@@H](CCCCN)C(=O)N[C@@H](CCCNC(=N)N)C(=O)N[C@H](C(N)=O)[C@@H](C)O)C(C)C	0.021
CC(=O)N[C@@H](CCCNC(=N)N)C(=O)N[C@@H](C)C(=O)N[C@@H](Cc1c[nH]c2ccccc12)C(=O)N[C@@H](CCCNC(=N)N)C(=O)N[C@@H](CCCNC(=N)N)C(=O)N[C@@H](CCCCN)C(=O)N[C@@H](CCCCN)C(=O)N[C@@H](CCCNC(=N)N)C(=O)N[C@H](C(N)=O)[C@@H](C)O	0.097
CC[C@H](NC(=O)[C@H](CCCNC(=N)N)NC(=O)[C@H](C)NC(=O)CNC(C)=O)C(=O)N[C@@H](CCCNC(=N)N)C(=O)N[C@@H](CCCCN)C(=O)N[C@@H](CCCCN)C(=O)N[C@@H](CCCNC(=N)N)C(=O)N[C@H](C(N)=O)[C@@H](C)O (Ac-GAR[Abu]RKKRT-NH2)	0.01
CC(=O)NCC(=O)N[C@@H](C)C(=O)N[C@@H](CCCNC(=N)N)C(=O)N[C@@H](CCCNC(=N)N)C(=O)N[C@@H](CCCNC(=N)N)C(=O)N[C@@H](CCCCN)C(=O)N[C@@H](CCCCN)C(=O)N[C@@H](CCCNC(=N)N)C(=O)N[C@H](C(N)=O)[C@@H](C)O	0.011
CC[C@H](NC(=O)[C@H](CCCNC(=N)N)NC(=O)[C@H](C)NC(=O)[C@@H](CO)NC(C)=O)C(=O)N[C@@H](CCCNC(=N)N)C(=O)N[C@@H](CCCCN)C(=O)N[C@@H](CCCCN)C(=O)N[C@@H](CCCNC(=N)N)C(=O)N[C@H](C(N)=O)[C@@H](C)O	0.015
CSCC[C@H](NC(=O)[C@H](CCCNC(=N)N)NC(=O)[C@H](C)NC(=O)[C@H](CCCNC(=N)N)NC(C)=O)C(=O)N[C@@H](CCCNC(=N)N)C(=O)N[C@@H](CCCCN)C(=O)N[C@@H](CCCCN)C(=O)N[C@@H](CCCNC(=N)N)C(=O)N[C@H](C(N)=O)[C@@H](C)O	0.016
CC[C@H](C)[C@H](NC(=O)[C@H](CCCNC(=N)N)NC(=O)[C@H](C)NC(=O)[C@@H](NC(C)=O)[C@@H](C)O)C(=O)N[C@@H](CCCNC(=N)N)C(=O)N[C@@H](CCCCN)C(=O)N[C@@H](CCCCN)C(=O)N[C@@H](CCCNC(=N)N)C(=O)N[C@H](C(N)=O)[C@@H](C)O (Ac-TARIRKKRT-NH2)	0.011
CC(=O)N1CCC[C@H]1C(=O)N[C@@H](C)C(=O)N[C@@H](CCCNC(=N)N)C(=O)N[C@@H](CCCNC(=N)N)C(=O)N[C@@H](CCCNC(=N)N)C(=O)N[C@@H](CCCCN)C(=O)N[C@@H](CCCCN)C(=O)N[C@@H](CCCNC(=N)N)C(=O)N[C@H](C(N)=O)[C@@H](C)O	0.01
CC(=O)N[C@@H](Cc1ccc(O)cc1)C(=O)N[C@@H](C)C(=O)N[C@@H](CCCNC(=N)N)C(=O)N[C@@H](CCCNC(=N)N)C(=O)N[C@@H](CCCNC(=N)N)C(=O)N[C@@H](CCCCN)C(=O)N[C@@H](CCCCN)C(=O)N[C@@H](CCCNC(=N)N)C(=O)N[C@H](C(N)=O)[C@@H](C)O	0.018

Tested on: not listed separately
Assay: Half life in CD1 mouse plasma by LC-MS/MS analysis
Assay type: ADME, cell-free
Settings: CD1, mouse
Summary of the method: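 Peptide incubated ex vivo in mouse plasma at 37 °C and sampled at several time points, using the ng/mL concentration range. Intact peptide quantified by high-resolution mass spectrometry and expressed as percentage remaining; t1/2 derived from the time course. Each time point run in triplicate; mean and mean ± SD reported.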

Structure (SMILES)	half-life [s]
CC(=O)N[C@@H](CCCNC(=N)N)C(=O)N[C@@H](C)C(=O)N[C@@H](CCCNC(=N)N)C(=O)N[C@@H](CCCNC(=N)N)C(=O)N[C@@H](CCCNC(=N)N)C(=O)N[C@@H](CCCCN)C(=O)N[C@@H](CCCCN)C(=O)NN(CCCNC(=N)N)CC(=O)N[C@@H](Cc1ccccc1)C(N)=O	155
CC(=O)N[C@@H](Cc1ccccc1)C(=O)N[C@@H](C)C(=O)N[C@@H](CCCNC(=N)N)C(=O)N[C@@H](CCCNC(=N)N)C(=O)N[C@@H](CCCNC(=N)N)C(=O)N[C@@H](CCCCN)C(=O)N[C@@H](CCCCN)C(=O)N[C@@H](CCCNC(=N)N)C(=O)N[C@H](C(N)=O)[C@@H](C)O	33.6
CC(=O)N[C@@H](CCCNC(=N)N)C(=O)N[C@@H](C)C(=O)N[C@@H](Cc1ccccc1)C(=O)N[C@@H](CCCNC(=N)N)C(=O)N[C@@H](CCCNC(=N)N)C(=O)N[C@@H](CCCCN)C(=O)N[C@@H](CCCCN)C(=O)N[C@@H](CCCNC(=N)N)C(=O)N[C@H](C(N)=O)[C@@H](C)O	12.6
CC(=O)N[C@@H](CCCNC(=N)N)C(=O)N[C@@H](Cc1ccccc1)C(=O)N[C@@H](CCCNC(=N)N)C(=O)N[C@@H](CCCNC(=N)N)C(=O)N[C@@H](CCCNC(=N)N)C(=O)N[C@@H](CCCCN)C(=O)N[C@@H](CCCCN)C(=O)N[C@@H](CCCNC(=N)N)C(=O)N[C@H](C(N)=O)[C@@H](C)O	57.6

From ChEMBL document CHEMBL4680371, “Design and Structure-Activity Relationship of a Potent Furin Inhibitor Derived from Influenza Hemagglutinin” (ACS Med Chem Lett, 2021)
